Test results from ChEMBL document CHEMBL1122591, “(Imidazolylphenyl)formamidines. A structurally novel class of potent histamine H2 receptor antagonists” (J Med Chem, 1984).

Tests used:
[1] = molecular target: Histamine H2 receptor (Cavia porcellus) (UniProt P47747); assay: Evaluated in vitro for histamine H2 receptor antagonist activity by using histamine-stimulated chronotropic response of the guinea pig atrium; format: functional, tissue-based; settings: Cardiac atrium
How it was run: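 A cumulative histamine concentration–response curve (rate) was then repeated with successive antagonist concentrations, each pre-incubated 30 min. Dose ratios compared histamine concentrations giving half-maximal stimulation with and without antagonist.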

Rattus norvegicus = assay: Compound was evaluated in vivo for the gastric antisecretory activity in the lumen perfused stomach of the anesthetized rat after iv administration; format: functional
How it was run: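 Male Sprague–Dawley rats (250 g) were anesthetized with urethane (1 g/kg) and given a lumen-perfused stomach preparation. Acid secretion was driven by constant i.v. histamine infusion [1 mg/(kg h)]. ED50 was taken from the regression line of percent inhibition of acid output.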

[2] = Compound was evaluated for the ionization constant (pKa) by using potentiometric titration (ionization of end group); format: physicochemical
How it was run: (§1)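 Potentiometric titration of the hydrochloride salt with water as solvent.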

[3] = Compound was evaluated for the ionization constant (pKa) by using potentiometric titration (ionization of imidazole group); format: physicochemical; how it was run: as §1

Sequence of Histamine H2 receptor (Cavia porcellus) (P47747 whole entry): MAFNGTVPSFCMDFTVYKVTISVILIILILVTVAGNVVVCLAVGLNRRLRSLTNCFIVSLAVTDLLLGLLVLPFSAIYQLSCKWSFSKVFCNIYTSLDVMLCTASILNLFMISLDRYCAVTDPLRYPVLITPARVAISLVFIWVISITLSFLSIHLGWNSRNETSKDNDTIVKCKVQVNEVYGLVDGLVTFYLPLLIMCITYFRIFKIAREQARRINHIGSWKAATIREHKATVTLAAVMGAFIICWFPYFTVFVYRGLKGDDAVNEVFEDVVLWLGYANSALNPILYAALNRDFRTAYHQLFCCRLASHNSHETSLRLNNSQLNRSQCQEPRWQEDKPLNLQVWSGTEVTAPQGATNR

| Kb [1] | pKa [2] | pKa [3] | Compound | ED50 (Rattus norvegicus) |
| --- | --- | --- | --- | --- |
| 13 nM |  |  | C=CC/N=C/Nc1ccc(-c2c[nH]cn2)cc1.O=C(O)/C=C/C(=O)O | 0.024 mg/kg |
| 24 nM | 8.88 | 5.58 | CC(C)/N=C/Nc1ccc(-c2c[nH]cn2)cc1.Cl | 0.019 mg/kg |
| 19 nM |  |  | CC/N=C/Nc1ccc(-c2c[nH]cn2)cc1.Cl | 0.02 mg/kg |
| 32 nM |  |  | CCC/N=C/Nc1ccc(-c2c[nH]cn2)cc1.Cl | 0.011 mg/kg |
| 1200 nM |  |  | C/N=C\Nc1ccc(-c2c[nH]cn2)cc1.Cl | 1.1 mg/kg |
| 69 nM |  |  | CC(C)C/N=C/Nc1ccc(-c2c[nH]cn2)cc1.Cl | 0.026 mg/kg |

Continued, compound first:

| Compound | Kb [1] | pKa [2] | pKa [3] | ED50 (Rattus norvegicus) |
| --- | --- | --- | --- | --- |
| Cl.N=C(N)Nc1cccc(-c2c[nH]cn2)c1 | 5500 nM |  |  | 3.2 mg/kg |
| CNC(=N)c1cccc(-c2c[nH]cn2)c1.Cl | 8700 nM |  |  | 3.5 mg/kg |
| CC(C)(C)/N=C/Nc1ccc(-c2c[nH]cn2)cc1.O=S(=O)(O)O |  |  |  | 0.017 mg/kg |
| Cl.N=C(N)c1cccc(-c2c[nH]cn2)c1 | 7200 nM |  |  | 10 mg/kg |
| C/N=C(/N)Nc1cccc(-c2c[nH]cn2)c1.Cl | 4400 nM |  |  | 3.6 mg/kg |
| NCCc1c[nH]cn1 [HISTAMINE] |  | 9.81 | 6.07 |  |
| CN/C(=N\CCSCc1nc[nH]c1C)NC#N [CIMETIDINE] |  | -0.4 |  | 0.56 mg/kg |
